Assay results taken from ChEMBL document CHEMBL1255259, “Phosphorothioate-modified oligodeoxynucleotides inhibit human cytomegalovirus replication by blocking virus entry” (Antimicrob Agents Chemother, 2008).
Calls of active or inactive are those of the source. No cut-off for these calls is given here.

Experiments:
[1] = Cytotoxicity against HELF assessed as cell viability after 6 days by MTT assay; assay type: cell-based; conditions: human, HELF cells
How it was run: (§1)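 HELF exposed to rising ODN concentrations (up to 10 μM) for 6 days; viable cells measured by MTT. CC50 taken as concentration that cuts viability to 50%.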

Human betaherpesvirus 5 [2] = assay: Antimicrobial activity against 0.1 uM compound pretreated Human cytomegalovirus AD169 infected in HELF assessed as reduction in viral titer at 4 degC; assay type: functional, organism-based
How it was run: (§2)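 HCMV AD169 (10^4 PFU) incubated with ODN at 0.1 μM at 4 or 37°C for various times; samples then diluted to bring ODN below an antivirally active level; residual infectivity titrated by plaque assay on HELF. Means ± SD of three independent experiments.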

Human betaherpesvirus 5 [3] = assay: Antimicrobial activity against 0.1 uM compound pretreated Human cytomegalovirus AD169 infected in HELF assessed as reduction in viral titer 37 degC; assay type: functional, organism-based; how it was run: as §2
Human betaherpesvirus 5 [4] = assay: Antimicrobial activity against Human cytomegalovirus AD169 infected in 0.1 uM compound pretreated HELF assessed as inhibition of viral replication measured after 6 days post-infection; assay type: functional, organism-based
How it was run: (§3)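 HELF pretreated with ODN 1 h before infection with HCMV AD169 (MOI 1); ODN kept in medium after 2 h adsorption at 37°C. At 6 days p.i., cells plus supernatants sonicated and titrated by plaque assay on HELF; plaques counted microscopically, expressed as PFU/ml (log10) or % of control. IC50/IC90 by linear regression; duplicate wells, three independent experiments, means ± SD.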

Human betaherpesvirus 5 [5] = assay: Antimicrobial activity against Human cytomegalovirus AD169 infected in 1 uM compound pretreated HELF assessed as inhibition of viral replication measured after 6 days post-infection; assay type: functional, organism-based; how it was run: as §3
Human betaherpesvirus 5 [6] = assay: Antimicrobial activity against Human cytomegalovirus AD169 infected in compound pretreated HELF assessed as inhibition of viral replication measured after 6 days post-infection; assay type: functional, organism-based; conditions: Human betaherpesvirus 5, AD169, HELF; how it was run: as §3
[7] = Cytotoxicity against HELF assessed as cell viability by MTT assay after 6 days at <=10 uM; assay type: cell-based; conditions: human, 144 h; how it was run: as §1

In the case of `Cc1cn([C@H]2C[C@H](OP(O)(=S)OC[C@H]3O[C@@H](n4ccc(N)nc4=O)[C@H](O)[C@@H]3OP(O)(=S)OC[C@H]3O[C@@H](n4cnc5c(=O)[nH]c(N)nc54)[C@H](O)[C@@H]3OP(O)(=S)OC[C@H]3O[C@@H](n4cc(C)c(=O)[nH]c4=O)C[C@@H]3OP(O)(=S)OC[C@H]3O[C@@H](n4ccc(N)nc4=O)[C@H](O)[C@@H]3OP(O)(=S)OC[C@H]3O[C@@H](n4cnc5c(=O)[nH]c(N)nc54)[C@H](O)[C@@H]3OP(O)(=S)OC[C@H]3O[C@@H](n4cc(C)c(=O)[nH]c4=O)C[C@@H]3OP(O)(=S)OC[C@H]3O[C@@H](n4cc(C)c(=O)[nH]c4=O)C[C@@H]3OP(O)(=S)OC[C@H]3O[C@@H](n4cc(C)c(=O)[nH]c4=O)C[C@@H]3OP(O)(=S)OC[C@H]3O[C@@H](n4cc(C)c(=O)[nH]c4=O)C[C@@H]3OP(O)(=S)OC[C@H]3O[C@@H](n4ccc(N)nc4=O)[C@H](O)[C@@H]3OP(O)(=S)OC[C@H]3O[C@@H](n4cnc5c(=O)[nH]c(N)nc54)[C@H](O)[C@@H]3OP(O)(=S)OC[C@H]3O[C@@H](n4cnc5c(=O)[nH]c(N)nc54)[C@H](O)[C@@H]3OP(O)(=S)OC[C@H]3O[C@@H](n4ccc(N)nc4=O)[C@H](O)[C@@H]3OP(O)(=S)OC[C@H]3O[C@@H](n4cnc5c(=O)[nH]c(N)nc54)[C@H](O)[C@@H]3OP(O)(=S)OC[C@H]3O[C@@H](n4ccc(N)nc4=O)[C@H](O)[C@@H]3OP(O)(=S)OC[C@H]3O[C@@H](n4cnc5c(=O)[nH]c(N)nc54)[C@H](O)[C@@H]3OP(O)(=S)OC[C@H]3O[C@@H](n4ccc(N)nc4=O)[C@H](O)[C@@H]3OP(O)(=S)OC[C@H]3O[C@@H](n4cnc5c(=O)[nH]c(N)nc54)[C@H](O)[C@@H]3OP(O)(=S)OC[C@H]3O[C@@H](n4ccc(N)nc4=O)[C@H](O)[C@@H]3OP(O)(=S)OC[C@H]3O[C@@H](n4ccc(N)nc4=O)[C@H](O)[C@@H]3OP(O)(=S)OC[C@H]3O[C@@H](n4cnc5c(=O)[nH]c(N)nc54)[C@H](O)[C@@H]3OP(O)(O)=S)[C@@H](CO)O2)c(=O)[nH]c1=O` (some centres not stated), the CC50 at 144 h [1] is reported as > 10 µM, the inhibition (Human betaherpesvirus 5 [2]) is reported as “inactive” and the inhibition (Human betaherpesvirus 5 [3]) is reported as “inactive”. The inhibition (Human betaherpesvirus 5 [4]) was “Active”, the inhibition (Human betaherpesvirus 5 [5]) was “Active” and the IC50 (Human betaherpesvirus 5 [6]) was 0.1 µM. For the same compound, the IC90 (Human betaherpesvirus 5 [6]) was 3.2 µM and the Activity [7] was “Non-toxic”.
In the case of `Cc1cn([C@H]2C[C@H](OP(=O)(O)OC[C@H]3O[C@@H](n4ccc(N)nc4=O)[C@H](O)[C@@H]3OP(=O)(O)OC[C@H]3O[C@@H](n4cnc5c(=O)[nH]c(N)nc54)[C@H](O)[C@@H]3OP(=O)(O)OC[C@H]3O[C@@H](n4cc(C)c(=O)[nH]c4=O)C[C@@H]3OP(=O)(O)OC[C@H]3O[C@@H](n4ccc(N)nc4=O)[C@H](O)[C@@H]3OP(=O)(O)OC[C@H]3O[C@@H](n4cnc5c(=O)[nH]c(N)nc54)[C@H](O)[C@@H]3OP(=O)(O)OC[C@H]3O[C@@H](n4cnc5c(=O)[nH]c(N)nc54)[C@H](O)[C@@H]3OP(O)(=S)OC[C@H]3O[C@@H](n4cnc5c(=O)[nH]c(N)nc54)[C@H](O)[C@@H]3OP(O)(=S)OC[C@H]3O[C@@H](n4cnc5c(=O)[nH]c(N)nc54)[C@H](O)[C@@H]3OP(O)(=S)OC[C@H]3O[C@@H](n4cnc5c(=O)[nH]c(N)nc54)[C@H](O)[C@@H]3OP(O)(=S)OC[C@H]3O[C@@H](n4cnc5c(=O)[nH]c(N)nc54)[C@H](O)[C@@H]3OP(O)(O)=S)[C@@H](COP(=O)(O)O[C@H]3[C@@H](O)[C@H](n4cnc5c(N)ncnc54)O[C@@H]3COP(=O)(O)O[C@H]3[C@@H](O)[C@H](n4cnc5c(=O)[nH]c(N)nc54)O[C@@H]3COP(=O)(O)O[C@H]3[C@@H](O)[C@H](n4ccc(N)nc4=O)O[C@@H]3COP(=O)(O)O[C@H]3[C@@H](O)[C@H](n4cnc5c(N)ncnc54)O[C@@H]3COP(=O)(O)O[C@H]3[C@@H](O)[C@H](n4cnc5c(=O)[nH]c(N)nc54)O[C@@H]3COP(=O)(O)O[C@H]3[C@@H](O)[C@H](n4cnc5c(=O)[nH]c(N)nc54)O[C@@H]3COP(=O)(O)O[C@H]3[C@@H](O)[C@H](n4cnc5c(=O)[nH]c(N)nc54)O[C@@H]3COP(O)(=S)O[C@H]3[C@@H](O)[C@H](n4cnc5c(=O)[nH]c(N)nc54)O[C@@H]3COP(O)(=S)O[C@H]3[C@@H](O)[C@H](n4cnc5c(=O)[nH]c(N)nc54)O[C@@H]3CO)O2)c(=O)[nH]c1=O` (some centres not stated), the CC50 at 144 h [1] is reported as > 10 µM, the inhibition (Human betaherpesvirus 5 [2]) is reported as “inactive” and the inhibition (Human betaherpesvirus 5 [3]) is reported as “inactive”. The inhibition (Human betaherpesvirus 5 [4]) was “Active”, the inhibition (Human betaherpesvirus 5 [5]) was “Active” and the IC50 (Human betaherpesvirus 5 [6]) was 0.14 µM. The IC90 (Human betaherpesvirus 5 [6]) was 3.6 µM and the Activity [7] was “Non-toxic”.
In the case of `Cc1cn([C@H]2C[C@H](OP(O)(=S)OC[C@H]3O[C@@H](n4cc(C)c(=O)[nH]c4=O)C[C@@H]3OP(O)(O)=S)[C@@H](OOP(O)(=S)O[C@H]3[C@@H](O)[C@H](n4ccc(N)nc4=O)O[C@@H]3COP(O)(=S)O[C@H]3[C@@H](O)[C@H](n4cnc5c(=O)[nH]c(N)nc54)O[C@@H]3COP(O)(=S)O[C@H]3[C@@H](O)[C@H](n4cnc5c(N)ncnc54)O[C@@H]3COP(O)(=S)O[C@H]3[C@@H](O)[C@H](n4cnc5c(=O)[nH]c(N)nc54)O[C@@H]3COP(O)(=S)O[C@H]3C[C@H](n4cc(C)c(=O)[nH]c4=O)O[C@@H]3COP(O)(=S)O[C@H]3[C@@H](O)[C@H](n4ccc(N)nc4=O)O[C@@H]3COP(O)(=S)O[C@H]3[C@@H](O)[C@H](n4ccc(N)nc4=O)O[C@@H]3COP(O)(=S)O[C@H]3C[C@H](n4cc(C)c(=O)[nH]c4=O)O[C@@H]3COP(O)(=S)O[C@H]3C[C@H](n4cc(C)c(=O)[nH]c4=O)O[C@@H]3COP(O)(=S)O[C@H]3[C@@H](O)[C@H](n4ccc(N)nc4=O)O[C@@H]3COP(O)(=S)O[C@H]3[C@@H](O)[C@H](n4cnc5c(=O)[nH]c(N)nc54)O[C@@H]3COP(O)(=S)O[C@H]3[C@@H](O)[C@H](n4cnc5c(N)ncnc54)O[C@@H]3COP(O)(=S)O[C@H]3[C@@H](O)[C@H](n4cnc5c(=O)[nH]c(N)nc54)O[C@@H]3COP(O)(=S)O[C@H]3C[C@H](n4cc(C)c(=O)[nH]c4=O)O[C@@H]3COP(O)(=S)O[C@H]3[C@@H](O)[C@H](n4cnc5c(N)ncnc54)O[C@@H]3COP(O)(=S)O[C@H]3[C@@H](O)[C@H](n4ccc(N)nc4=O)O[C@@H]3COP(O)(=S)O[C@H]3[C@@H](O)[C@H](n4ccc(N)nc4=O)O[C@@H]3COP(O)(=S)O[C@H]3C[C@H](n4cc(C)c(=O)[nH]c4=O)O[C@@H]3CO)O2)c(=O)[nH]c1=O` (some centres not stated), the CC50 at 144 h [1] is reported as > 10 µM, the inhibition (Human betaherpesvirus 5 [2]) is reported as “inactive” and the inhibition (Human betaherpesvirus 5 [3]) is reported as “inactive”. For the same compound, the inhibition (Human betaherpesvirus 5 [4]) was “Active”, the inhibition (Human betaherpesvirus 5 [5]) was “Active” and the IC50 (Human betaherpesvirus 5 [6]) was 0.2 µM. For the same compound, the IC90 (Human betaherpesvirus 5 [6]) was > 5 µM and the Activity [7] was “Non-toxic”.
With `Cc1cn([C@H]2C[C@H](OP(=O)(O)O)[C@@H](COP(=O)(O)O[C@H]3C[C@H](n4cc(C)c(=O)[nH]c4=O)O[C@@H]3COP(=O)(O)O[C@H]3[C@@H](O)[C@H](n4cnc5c(=O)[nH]c(N)nc54)O[C@@H]3COP(=O)(O)O[C@H]3[C@@H](O)[C@H](n4ccc(N)nc4=O)O[C@@H]3COP(=O)(O)O[C@H]3C[C@H](n4cc(C)c(=O)[nH]c4=O)O[C@@H]3COP(=O)(O)O[C@H]3[C@@H](O)[C@H](n4cnc5c(=O)[nH]c(N)nc54)O[C@@H]3COP(=O)(O)O[C@H]3C[C@H](n4cc(C)c(=O)[nH]c4=O)O[C@@H]3COP(=O)(O)O[C@H]3C[C@H](n4cc(C)c(=O)[nH]c4=O)O[C@@H]3COP(=O)(O)O[C@H]3C[C@H](n4cc(C)c(=O)[nH]c4=O)O[C@@H]3COP(=O)(O)O[C@H]3C[C@H](n4cc(C)c(=O)[nH]c4=O)O[C@@H]3COP(=O)(O)O[C@H]3[C@@H](O)[C@H](n4cnc5c(=O)[nH]c(N)nc54)O[C@@H]3COP(=O)(O)O[C@H]3[C@@H](O)[C@H](n4ccc(N)nc4=O)O[C@@H]3COP(=O)(O)O[C@H]3C[C@H](n4cc(C)c(=O)[nH]c4=O)O[C@@H]3COP(=O)(O)O[C@H]3[C@@H](O)[C@H](n4cnc5c(=O)[nH]c(N)nc54)O[C@@H]3COP(=O)(O)O[C@H]3C[C@H](n4cc(C)c(=O)[nH]c4=O)O[C@@H]3COP(=O)(O)O[C@H]3C[C@H](n4cc(C)c(=O)[nH]c4=O)O[C@@H]3COP(=O)(O)O[C@H]3C[C@H](n4cc(C)c(=O)[nH]c4=O)O[C@@H]3COP(=O)(O)O[C@H]3C[C@H](n4cc(C)c(=O)[nH]c4=O)O[C@@H]3COP(=O)(O)O[C@H]3[C@@H](O)[C@H](n4cnc5c(=O)[nH]c(N)nc54)O[C@@H]3COP(=O)(O)O[C@H]3[C@@H](O)[C@H](n4ccc(N)nc4=O)O[C@@H]3COP(=O)(O)O[C@H]3C[C@H](n4cc(C)c(=O)[nH]c4=O)O[C@@H]3COP(=O)(O)O[C@H]3[C@@H](O)[C@H](n4cnc5c(=O)[nH]c(N)nc54)O[C@@H]3COP(=O)(O)O[C@H]3[C@@H](O)[C@H](n4ccc(N)nc4=O)O[C@@H]3COP(=O)(O)O[C@H]3C[C@H](n4cc(C)c(=O)[nH]c4=O)O[C@@H]3CO)O2)c(=O)[nH]c1=O` the CC50 at 144 h [1] was > 10 µM, the inhibition (Human betaherpesvirus 5 [2]) was “inactive” and the inhibition (Human betaherpesvirus 5 [3]) was “inactive”. The inhibition (Human betaherpesvirus 5 [4]) was “Active”, the inhibition (Human betaherpesvirus 5 [5]) was “Active” and the IC50 (Human betaherpesvirus 5 [6]) was 3.8 µM. The IC90 (Human betaherpesvirus 5 [6]) was > 10 µM and the Activity [7] was “Non-toxic”.
